Test results as given in paper PMC7165017 (Inorganic chemistry, 2019).
Like-named read-outs stand apart in the source and are kept apart here.

Columns and labels:
[1] = Solution stability study by 1H NMR; assay type: physicochemical; conditions: DMSO-d6/phosphate buffer 3:7 (v/v), within 12 h
Method in brief: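 Complexes were monitored by 1H NMR in DMSO-d6 or DMF-d7 mixed 1:9 (v/v) with degassed 20 mM phosphate buffer (pD 7.4, 4 mM NaCl). Spectra were taken at 25 °C at time points up to 24 h. Free ligands were monitored in DMSO-d6/phosphate buffer 3:7 (v/v).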

MDA-MB-231 cells = test: MTT cell viability assay, MDA-MB-231; assay type: cell-based, human
Method in brief: (§1)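 Media: Hep G2 in MEM, MIA PaCa-2 in DMEM, MDA-MB-231 in DMEM/F-12, each with 10% FBS and antibiotics. Cells were seeded at 6 × 10^3 per well and kept 48 h at 37 °C, 5% CO2. Medium was renewed, then compound was added (DMSO ≤0.2%, vehicle-matched) for 48 h in triplicate wells. MTT (1 mg mL−1) ran 3 h; formazan was dissolved in DMSO and read at 595 nm versus untreated wells. IC50 came from a four-parameter variable-slope fit, ≥3 independent experiments. Hypoxic MDA-MB-231 cells were kept at 1.5% O2 for ≥2 passages beforehand.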

MIA PaCa-2 cells = test: MTT cell viability assay, MIA PaCa-2; assay type: cell-based, human; conditions: read-out: IC50 ± SD, MIA PaCa-2, 48 h, normoxia (∼15% O2)
Method in brief: as §1

Hep G2 cells = test: MTT cell viability assay, Hep G2; assay type: cell-based, human; conditions: read-out: IC50 ± SD, Hep G2, 48 h, normoxia (∼15% O2)
Method in brief: as §1

[2] = system: microtubule network in MDA-MB-231 cells; test: Immunofluorescence study of microtubule network disruption; assay type: cell-based, human; conditions: 12 h; cisplatin 50 μM, colchicine 100 nM (controls)
Method in brief: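 5 × 10^4 MDA-MB-231 cells were grown on glass coverslips for 48 h, then treated 12 h (vehicle 0.1% DMSO). Fixation used 4% paraformaldehyde for 10 min and 100 mM glycine quench, followed by 3% BSA/PBST block for 20 min. Rabbit monoclonal anti-α-tubulin (1:400, 2 h) was followed by AlexaFluor 488 anti-rabbit (1:1000, 2 h, dark) and DAPI mount. Confocal imaging used a 63× objective. Microtubule-network perimeter was averaged over ≥10 treated versus ≥10 untreated cells and expressed as relative perimeter.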

hydrolysis of ligand into amine and aldehyde [1] | Compound | disruption of the microtubule network [2] | also measured
~80% | COc1cc(N=Cc2ccccc2O)cc(OC)c1OC [Complex L1, 2-{[(3,4,5-Trimethoxyphenyl)imino]-methyl}phenol] | – | –
~80% | COc1cccc(C=Nc2cc(OC)c(OC)c(OC)c2)c1O [Complex L3, 2-Methoxy-6-{[(3,4,5-trimethoxyphenyl)imino]-methyl}phenol] | – | –
– | [NH2][Pt]([NH2])([Cl])[Cl] [CDDP, cisplatin, reference compound] | did not observe any disruption of the microtubule formation | IC50 (MDA-MB-231 cells; read-out: IC50 ± SD, MDA-MB-231 (hypo), 48 h, hypoxia (1.5% O2)): 37.8 ± 2.3 µM; IC50 (MDA-MB-231 cells; read-out: IC50 ± SD, MDA-MB-231, 48 h, normoxia (∼15% O2)): 37.2 ± 2.5 µM; IC50 (MIA PaCa-2 cells): 31.8 ± 4.8 µM; IC50 (Hep G2 cells): 14.3 ± 0.8 µM
– | COc1cc2c(c(OC)c1OC)-c1ccc(OC)c(=O)cc1[C@@H](NC(C)=O)CC2 [colchicine, reference compound] | exhibited microtubule network damage | –
